This note sets out measurements from ChEMBL document CHEMBL4346653, “A2B Adenosine Receptor Antagonists with Picomolar Potency” (J Med Chem, 2019).

For data set [1], the target named is T1, Adenosine receptor A2b (Homo sapiens, UniProt P29275).
T1 sequence (P29275 whole entry): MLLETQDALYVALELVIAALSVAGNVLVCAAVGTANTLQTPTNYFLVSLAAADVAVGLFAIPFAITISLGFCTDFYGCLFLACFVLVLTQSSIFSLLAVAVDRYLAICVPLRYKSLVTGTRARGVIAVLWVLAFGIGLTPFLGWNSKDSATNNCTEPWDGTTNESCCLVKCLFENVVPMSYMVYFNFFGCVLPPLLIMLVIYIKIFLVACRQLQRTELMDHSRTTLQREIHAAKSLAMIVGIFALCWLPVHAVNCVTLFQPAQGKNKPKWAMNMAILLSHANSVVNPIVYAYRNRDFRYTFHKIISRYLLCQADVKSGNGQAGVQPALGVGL
Briefly: Displacement of [3H]PSB-603 from recombinant human A2B adenosine receptor expressed in CHO cell membranes measured after 75 mins in presence of adenosine deaminase by liquid scintillation counting method. The method, boiled down:
(§1)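 Competition binding on membranes of cells recombinantly expressing the human receptor (CHO or HEK cells), with tritiated radioligand per subtype: [3H]PSB-603 for A2B, [3H]MSX-2 for A2A, [3H]CCPA for A1, [3H]PSB-11 for A3. Ki ± SEM from n = 3, some from extrapolated curves. Weak binders are reported as % inhibition of radioligand binding at 1 μM.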

In data set [2] the target is T2, Adenosine receptor A2a (Homo sapiens, UniProt P29274). Put plainly: Displacement of [3H]MSX-2 from recombinant human A2A adenosine receptor expressed in CHO cell membranes measured after 30 mins in presence of adenosine deaminase by liquid scintillation counting method. A digest of the protocol: as §1
T2 sequence (P29274 whole entry): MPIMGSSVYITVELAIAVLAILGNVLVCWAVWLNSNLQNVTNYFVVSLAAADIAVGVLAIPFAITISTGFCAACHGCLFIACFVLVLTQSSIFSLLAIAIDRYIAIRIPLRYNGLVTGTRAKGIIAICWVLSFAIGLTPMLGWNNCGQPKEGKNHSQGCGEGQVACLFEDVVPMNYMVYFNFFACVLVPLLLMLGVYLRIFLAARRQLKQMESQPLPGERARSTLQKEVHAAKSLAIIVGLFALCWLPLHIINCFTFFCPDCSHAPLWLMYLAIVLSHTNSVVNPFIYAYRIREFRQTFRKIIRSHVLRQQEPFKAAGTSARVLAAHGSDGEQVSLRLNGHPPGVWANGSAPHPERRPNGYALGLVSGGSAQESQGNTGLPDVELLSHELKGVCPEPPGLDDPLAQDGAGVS
Data set [3] has as its target T3, Adenosine receptor A1 (Homo sapiens, UniProt P30542).
T3 sequence (P30542 whole entry): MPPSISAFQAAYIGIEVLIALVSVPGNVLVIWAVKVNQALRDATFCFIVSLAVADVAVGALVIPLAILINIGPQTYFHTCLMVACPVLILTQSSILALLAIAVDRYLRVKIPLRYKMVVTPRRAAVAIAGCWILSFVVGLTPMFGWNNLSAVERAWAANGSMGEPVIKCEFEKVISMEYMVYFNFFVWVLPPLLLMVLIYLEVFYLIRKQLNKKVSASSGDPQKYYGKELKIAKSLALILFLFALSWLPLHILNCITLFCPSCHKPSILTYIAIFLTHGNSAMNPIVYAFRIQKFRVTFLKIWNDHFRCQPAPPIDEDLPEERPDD
Briefly: Displacement of [3H]CCPA from recombinant human A1 adenosine receptor expressed in CHO cell membranes measured after 90 mins in presence of adenosine deaminase by liquid scintillation counting method. A digest of the protocol: as §1
(In general: Displacement assays read how much labelled ligand stays bound in the presence of the test substance.)

The target of data set [4] is T4, Adenosine receptor A3 (Homo sapiens, UniProt P0DMS8).
T4 sequence (P0DMS8 whole entry): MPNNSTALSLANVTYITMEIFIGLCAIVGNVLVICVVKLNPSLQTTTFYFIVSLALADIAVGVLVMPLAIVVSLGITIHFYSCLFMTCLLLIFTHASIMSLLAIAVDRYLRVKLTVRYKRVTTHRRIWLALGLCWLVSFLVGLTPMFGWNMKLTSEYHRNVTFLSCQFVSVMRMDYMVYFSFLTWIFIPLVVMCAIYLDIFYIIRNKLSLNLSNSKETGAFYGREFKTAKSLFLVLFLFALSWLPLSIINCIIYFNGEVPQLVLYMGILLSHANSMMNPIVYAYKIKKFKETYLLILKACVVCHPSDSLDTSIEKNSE
Briefly: Displacement of [3H]PSB-11 from recombinant human A3 adenosine receptor expressed in CHO cell membranes measured after 45 mins in presence of adenosine deaminase by liquid scintillation counting method. A digest of the protocol:
as §1

Data set [5] addresses T5, Adenosine receptor A2b (Mus musculus, UniProt Q60614).
T5 sequence (Q60614 whole entry): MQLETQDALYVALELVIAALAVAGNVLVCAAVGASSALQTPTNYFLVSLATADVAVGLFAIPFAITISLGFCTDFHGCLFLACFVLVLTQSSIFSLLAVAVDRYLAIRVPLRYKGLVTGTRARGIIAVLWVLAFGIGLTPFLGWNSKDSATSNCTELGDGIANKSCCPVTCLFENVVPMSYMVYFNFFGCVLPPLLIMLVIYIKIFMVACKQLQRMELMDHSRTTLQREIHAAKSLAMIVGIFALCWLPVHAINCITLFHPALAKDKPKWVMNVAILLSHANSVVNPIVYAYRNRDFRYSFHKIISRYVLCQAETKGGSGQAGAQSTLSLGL
Briefly: Displacement of [3H]PSB-603 from recombinant mouse A2B adenosine receptor expressed in CHO cell membranes measured after 75 mins in presence of adenosine deaminase by liquid scintillation counting method.

For data set [6], the target named is T6, Adenosine receptor A1 (Mus musculus, UniProt Q60612).
T6 sequence (Q60612 whole entry): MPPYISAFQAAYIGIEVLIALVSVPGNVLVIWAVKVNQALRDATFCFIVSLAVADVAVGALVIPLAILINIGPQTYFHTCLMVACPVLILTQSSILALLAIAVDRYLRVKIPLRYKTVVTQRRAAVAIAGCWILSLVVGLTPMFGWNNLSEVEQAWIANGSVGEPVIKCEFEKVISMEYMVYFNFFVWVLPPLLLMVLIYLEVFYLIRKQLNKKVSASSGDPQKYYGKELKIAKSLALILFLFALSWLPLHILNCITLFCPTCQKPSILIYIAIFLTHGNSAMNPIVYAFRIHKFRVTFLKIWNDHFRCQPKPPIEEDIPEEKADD
Briefly: Displacement of [3H]CCPA from recombinant mouse A1 adenosine receptor expressed in CHO cell membranes measured after 90 mins in presence of adenosine deaminase by liquid scintillation counting method.

Data set [7] concerns the target T7, Adenosine receptor A3 (Mus musculus, UniProt Q61618).
T7 sequence (Q61618 whole entry): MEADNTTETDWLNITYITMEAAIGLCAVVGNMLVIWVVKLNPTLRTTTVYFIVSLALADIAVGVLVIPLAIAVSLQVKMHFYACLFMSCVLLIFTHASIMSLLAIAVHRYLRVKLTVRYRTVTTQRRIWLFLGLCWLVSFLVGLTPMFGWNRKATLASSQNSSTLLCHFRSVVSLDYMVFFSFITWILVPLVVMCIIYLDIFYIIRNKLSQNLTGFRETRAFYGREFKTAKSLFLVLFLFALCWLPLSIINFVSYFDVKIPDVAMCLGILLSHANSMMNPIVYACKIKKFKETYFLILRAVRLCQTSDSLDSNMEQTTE
Briefly: Displacement of [3H]NECA from recombinant mouse A3 adenosine receptor expressed in CHO cell membranes measured after 180 mins in presence of adenosine deaminase by liquid scintillation counting method.

For data set [8], the target named is T8, Adenosine receptor A3 (Homo sapiens) (UniProt P0DMS8).
T8 sequence (whole entry): T4 sequence (P0DMS8 whole entry)
Briefly: Displacement of [3H]PSB-11 from recombinant human A3 adenosine receptor expressed in CHO cell membranes at 1 uM measured after 45 mins in presence of adenosine deaminase by liquid scintillation counting method relative to control. A digest of the protocol:
(§2)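 Single-point competition binding at human AR subtype membranes, each against its own tritiated radioligand. The test compound is given at 1 μM, and the result is reported as percent inhibition of radioligand binding. The radioligand-specific footnotes give n = 3.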

The species entered for data set [9] is Homo sapiens. Briefly: Selectivity index, ratio of Ki for displacement of [3H]MSX-2 from recombinant human A2A adenosine receptor expressed in CHO cell membranes to Ki for displacement of [3H]PSB-603 from recombinant human A2B adenosine receptor expressed in CHO cell membranes.
Data set [10] is filed under the species Homo sapiens. Briefly: Selectivity index, ratio of Ki for displacement of [3H]CCPA from recombinant human A1 adenosine receptor expressed in CHO cell membranes to Ki for displacement of [3H]PSB-603 from recombinant human A2B adenosine receptor expressed in CHO cell membranes.
For data set [11], the target named is T9, Adenosine receptor A3 (Mus musculus) (UniProt Q61618).
T9 sequence (whole entry): T7 sequence (Q61618 whole entry)
Briefly: Displacement of [3H]NECA from recombinant mouse A3 adenosine receptor expressed in CHO cell membranes at 1 uM measured after 180 mins in presence of adenosine deaminase by liquid scintillation counting method relative to control.

Data set [12] has as its target T10, Adenosine receptor A2b (Homo sapiens) (UniProt P29275).
T10 sequence (whole entry): T1 sequence (P29275 whole entry)
Put plainly: Competitive antagonist activity at recombinant human A2B adenosine receptor expressed in CHO cells assessed as reduction in NECA-induced […] cAMP accumulation preincubated for 10 mins followed by NECA stimulation for 15 mins […] and measured after 15 mins. Format: functional, cell-based.

The species named for a further data set is Mus musculus. Briefly: Selectivity ratio of Ki for displacement of [3H]CCPA from recombinant mouse A1 adenosine receptor expressed in CHO cell membranes to Ki for displacement of [3H]PSB-603 from recombinant mouse A2B adenosine receptor expressed in CHO cell membranes.
Data set [13] is described as follows: Selectivity ratio of Ki for displacement of [3H]PSB-603 from recombinant mouse A2B adenosine receptor expressed in CHO cell membranes to Ki for displacement of [3H]PSB-603 from recombinant human A2B adenosine receptor expressed in CHO cell membranes.
Data set [14] concerns the target T2, Adenosine receptor A2a. Briefly: Displacement of [3H]MSX-2 from recombinant human A2A adenosine receptor expressed in CHO cell membranes at 1 uM measured after 30 mins in presence of adenosine deaminase by liquid scintillation counting method relative to control. A digest of the protocol: as §2
In data set [15] the target is T11, Adenosine receptor A1 (Homo sapiens) (UniProt P30542).
T11 sequence (whole entry): T3 sequence (P30542 whole entry)
Put plainly: Displacement of [3H]CCPA from recombinant human A1 adenosine receptor expressed in CHO cell membranes at 1 uM measured after 90 mins in presence of adenosine deaminase by liquid scintillation counting method relative to control. A digest of the protocol: as §2

Data set [16] is filed under the species Homo sapiens. Put plainly: Selectivity index, ratio of Ki for displacement of [3H]PSB-11 from recombinant human A3 adenosine receptor expressed in CHO cell membranes to Ki for displacement of [3H]PSB-603 from recombinant human A2B adenosine receptor expressed in CHO cell membranes.
Data set [17] can be described thus: Semi-thermodynamic solubility of the compound at 200 uM after 24 hrs by LC/MS-based shake-flask method. To be noted: read-out: Therm_solubility. The class given is physicochemical.

Usually Ki stands for a measure of affinity in units of concentration, obtained from inhibition or displacement. One may read the inhibition as how much of the control response was suppressed. In general, Kb refers to the equilibrium dissociation constant of an antagonist, usually derived from a functional assay.

≈ marks a conversion by molar mass, not a printed value.

For the compound `CCCn1c(=O)[nH]c2nc(-c3ccc(S(=O)(=O)N4CCN(Cc5cccc(Br)c5)CC4)cc3)[nH]c2c1=O`, the Ki at Adenosine receptor A2b [1] was 0.148 nM; on Adenosine receptor A2a [2] it was 92.4 nM; on Adenosine receptor A1 [3], 928 nM; on Adenosine receptor A3 [4], over 1000 nM; on Adenosine receptor A2b [5], 0.901 nM; on Adenosine receptor A1 [6], 107 nM. Moreover, the Ki at Adenosine receptor A3 [7] was over 1000 nM. Moreover, the results for the inhibition in data set [8] and in data set [11] were 23% and 5%, respectively. Also, the Ratio Ki is 620 in the data set filed under Homo sapiens [9], 620 in the data set listed under Homo sapiens [10], over 120 in the data set listed under Mus musculus and 1.5 to 6 in data set [13]. Moreover, the antagonist equilibrium constant (Kb) in data set [12] is 0.201 nM.
Turning to `CCCn1c(=O)[nH]c2nc(-c3ccc(S(=O)(=O)N4CCN(c5ccc(Cl)cc5F)CC4)cc3)[nH]c2c1=O`, the inhibition constant (Ki) was 1.91 nM at Adenosine receptor A2b [1], over 1000 nM on Adenosine receptor A2a [2], over 1000 nM on Adenosine receptor A1 [3] and over 1000 nM on Adenosine receptor A3 [4]. Also, the inhibition is 6% at Adenosine receptor A2a [14], 9% in [15] and 14% in data set [8]. Also, the Ratio Ki in the data set filed under Homo sapiens [9], in the data set filed under Homo sapiens [10] and in the data set listed under Homo sapiens [16] was over 500 each time.
For the compound `CCCn1c(=O)[nH]c2nc(-c3ccc(S(=O)(=O)N4CCN(c5ccc(OC)c(Cl)c5)CC4)cc3)[nH]c2c1=O`, the Ki at Adenosine receptor A2b [1] was 0.352 nM; on Adenosine receptor A2a [2], over 1000 nM; on Adenosine receptor A1 [3] it was over 1000 nM; on Adenosine receptor A3 [4], over 1000 nM. Besides, the inhibition at Adenosine receptor A2a [14] came out at 31%; in [15], 23%; in data set [8], 1%. For the same compound, the Ratio Ki in the data set filed under Homo sapiens [9], in the data set filed under Homo sapiens [10] and in the data set filed under Homo sapiens [16] was over 2840 each time.
As to `CCCn1c(=O)[nH]c2nc(-c3ccc(S(=O)(=O)N4CCN(c5ccc(Cl)cc5)CC4)cc3)[nH]c2c1=O`, the solubility thermodynamic at 24 h, 200 µM in data set [17] is 3.2 µM (≈ 1.69 µg/mL).
Turning to `CCCn1c(=O)[nH]c2nc(-c3ccc(S(=O)(=O)N4CCN(c5ccc(OC)c(F)c5)CC4)cc3)[nH]c2c1=O`, the Ki at Adenosine receptor A2b [1] is 1.24 nM; at Adenosine receptor A2a [2], over 1000 nM; at Adenosine receptor A1 [3], over 1000 nM; on Adenosine receptor A3 [4], over 1000 nM. Besides, the figures for the inhibition (on Adenosine receptor A2a [14]; in data set [15]; in [8]) were 30%, 34% and 21%, respectively. The Ratio Ki in the data set listed under Homo sapiens [9], in the data set listed under Homo sapiens [10] and in the data set filed under Homo sapiens [16] was over 800 in each case.
